Experimental data: ChEMBL document CHEMBL3286272, “Synthesis, biological, and biophysical studies of DAG-indololactones designed as selective activators of RasGRP” (Bioorg Med Chem, 2014)
Activity calls are given as the source filed them.

How the values were obtained:
Type in all cases: cell-based
[1] = target: Protein kinase C delta type (Homo sapiens) (UniProt Q05655); assay: Binding affinity to recombinant human GFP-tagged PKC-delta expressed in human LNCAP cells assessed as induction of protein translocation from plasma membrane to internal membrane at 1000 nM after 2 to 10 mins by confocal microscopic analysis
Sequence of Protein kinase C delta type (Homo sapiens) (Q05655 whole entry, looked up): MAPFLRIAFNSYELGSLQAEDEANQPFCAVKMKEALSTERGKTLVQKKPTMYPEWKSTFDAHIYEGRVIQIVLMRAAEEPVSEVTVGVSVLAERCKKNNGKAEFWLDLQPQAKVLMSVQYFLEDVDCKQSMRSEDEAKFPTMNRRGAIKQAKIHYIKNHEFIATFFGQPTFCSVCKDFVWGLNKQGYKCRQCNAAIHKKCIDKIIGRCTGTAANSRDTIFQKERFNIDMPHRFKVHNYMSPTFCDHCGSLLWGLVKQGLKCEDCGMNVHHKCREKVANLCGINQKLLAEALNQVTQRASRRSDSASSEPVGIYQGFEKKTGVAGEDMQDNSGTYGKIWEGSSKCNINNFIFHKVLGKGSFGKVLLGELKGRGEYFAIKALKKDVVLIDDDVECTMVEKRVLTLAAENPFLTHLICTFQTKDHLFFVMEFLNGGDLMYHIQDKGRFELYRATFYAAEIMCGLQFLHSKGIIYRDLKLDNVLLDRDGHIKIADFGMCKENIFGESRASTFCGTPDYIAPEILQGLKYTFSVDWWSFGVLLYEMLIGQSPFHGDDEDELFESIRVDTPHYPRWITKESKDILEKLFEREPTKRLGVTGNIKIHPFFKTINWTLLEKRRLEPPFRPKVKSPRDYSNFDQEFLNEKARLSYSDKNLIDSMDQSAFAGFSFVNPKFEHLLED
Procedure, shortened: (§1)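 Human GFP-PKCδ or GFP-RasGRP3 is expressed transiently in LNCaP cells, which were plated at 80,000 cells/ml, transfected after 48 h and imaged live 24 h after transfection. Cells are treated with ligand ([…]) or PMA (1000 nM). Confocal images (488 nm excitation, 500–530 nm emission) are taken every 30 s for 30 min. Representative images, n = 3–6.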

[2] = target: T1, Ras guanyl-releasing protein 3 (Homo sapiens) (UniProt Q8IV61); assay: Binding affinity to recombinant human GFP-tagged RasGRP3 expressed in human LNCAP cells assessed as induction of protein translocation from plasma membrane to internal membrane at 1000 nM after 2 to 10 mins by confocal microscopic analysis; procedure, shortened: as §1
T1 sequence (whole entry): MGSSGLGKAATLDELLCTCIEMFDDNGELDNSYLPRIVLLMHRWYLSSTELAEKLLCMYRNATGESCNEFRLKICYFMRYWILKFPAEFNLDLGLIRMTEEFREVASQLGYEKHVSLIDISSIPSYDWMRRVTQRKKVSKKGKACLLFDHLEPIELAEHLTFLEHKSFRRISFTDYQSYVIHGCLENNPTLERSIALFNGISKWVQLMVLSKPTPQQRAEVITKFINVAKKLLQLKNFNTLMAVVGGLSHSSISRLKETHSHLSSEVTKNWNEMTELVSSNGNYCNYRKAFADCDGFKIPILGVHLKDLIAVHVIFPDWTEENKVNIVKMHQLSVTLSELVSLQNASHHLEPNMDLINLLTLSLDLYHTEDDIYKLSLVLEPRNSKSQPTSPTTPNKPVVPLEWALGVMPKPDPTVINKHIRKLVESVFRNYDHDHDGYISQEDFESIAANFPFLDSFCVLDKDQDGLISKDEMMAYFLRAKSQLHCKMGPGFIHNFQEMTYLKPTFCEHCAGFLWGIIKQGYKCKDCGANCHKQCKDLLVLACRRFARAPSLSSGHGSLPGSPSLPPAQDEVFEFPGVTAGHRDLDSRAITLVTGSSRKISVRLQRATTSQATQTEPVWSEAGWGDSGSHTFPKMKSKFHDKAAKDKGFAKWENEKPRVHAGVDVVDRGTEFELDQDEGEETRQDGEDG

[3] = target: T1, Ras guanyl-releasing protein 3 (Homo sapiens); assay: Activation of RasGRP3 (unknown origin) overexpressed in HEK293 cells assessed as protein phosphorylation at T133 at 0.1 to 30 uM after 30 mins by Western blot analysis
[4] = target: Protein kinase C delta type (Homo sapiens) (UniProt Q05655); assay: Activation of PKC-delta in HEK293 cells assessed as protein phosphorylation at S299 at 0.1 to 30 uM after 30 mins by Western blot analysis
[5] = target: Protein kinase C delta type (Homo sapiens) (UniProt Q05655); assay: Activation of PKC-delta in HEK293 cells overexpressing RasGRP3 assessed as protein phosphorylation at S299 at 0.1 to 30 uM after 30 mins by Western blot analysis
[6] = target: T1, Ras guanyl-releasing protein 3 (Homo sapiens); assay: Activation of RasGRP3 (unknown origin) overexpressed in HEK293 cells assessed as ERK1/2 phosphorylation at 0.1 to 30 uM after 30 mins by Western blot analysis

Measured: Activity

CCCC(=O)O[C@@H]1[C@@H](C)[C@@]2(O)[C@@H](C=C(CO)C[C@]3(O)C(=O)C(C)=C[C@@H]23)[C@@H]2C(C)(C)[C@]12OC(=O)CCC
active: [1] | [2]

CCCCCCCCCCCCCC(=O)O[C@@H]1[C@@H](C)[C@@]2(O)[C@@H](C=C(CO)C[C@]3(O)C(=O)C(C)=C[C@@H]23)[C@@H]2C(C)(C)[C@]12OC(C)=O
active: all assays above
